target: T1, Exoenzyme S (Pseudomonas aeruginosa, UniProt Q93SQ1); test: Inhibition of Pseudomonas aeruginosa PAK secreted full length ExoS using human GST-fused vH-Ras as substrate preincubated for 10 mins followed by epsilonNAD+ addition measured at 30 mins in presence of 14.3.3beta and epsilonNAD+ by real-time fluorescent assay; conditions: read-out: IC50
T1 sequence (Q93SQ1 whole entry): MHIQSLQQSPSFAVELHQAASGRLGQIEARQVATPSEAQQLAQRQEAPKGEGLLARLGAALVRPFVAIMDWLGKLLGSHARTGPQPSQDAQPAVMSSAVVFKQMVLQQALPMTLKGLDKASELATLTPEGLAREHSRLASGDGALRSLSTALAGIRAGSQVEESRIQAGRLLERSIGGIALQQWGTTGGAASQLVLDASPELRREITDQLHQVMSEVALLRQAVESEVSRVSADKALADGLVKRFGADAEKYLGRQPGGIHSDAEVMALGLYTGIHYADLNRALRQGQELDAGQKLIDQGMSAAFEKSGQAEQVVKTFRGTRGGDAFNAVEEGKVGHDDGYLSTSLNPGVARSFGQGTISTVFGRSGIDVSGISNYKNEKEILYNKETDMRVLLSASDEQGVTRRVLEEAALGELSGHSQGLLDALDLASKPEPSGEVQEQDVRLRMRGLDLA
Outline: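 Induce ExoS secretion by growing P. aeruginosa PAK overnight at 37 °C in shaken LB. Dilute to OD600 0.001 in LB with 5 mM EGTA and 20 mM MgCl2, then shake 4 h at 37 °C. Add the culture to 500 nM 14-3-3b, vH-Ras and compound in triplicate (13 concentrations, 1% DMSO). Start with εNAD+. Use PAKΔexoS as negative control. Read fluorescence kinetically at 302/410; IC50 from linear-phase velocity (% control), two independent runs.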

Structure (SMILES)	IC50
O=C(O)CCCc1nc2cccc(F)c2c(=O)[nH]1	7.67 µM
O=C(O)[C@H]1C[C@@H]1c1nc2sc3c(c2c(=O)[nH]1)CCC3 (racemic)	2.36 µM
O=C(O)/C=C\c1nc2sc3c(c2c(=O)[nH]1)CCC3	3.51 µM
O=C(O)C1CC1c1nc2sc3c(c2c(=O)[nH]1)CCC3 (stereo in doubt; form 1)	1.32 µM
O=C(O)C1CC1c1nc2sc3c(c2c(=O)[nH]1)CCC3 (stereo in doubt; form 2)	8.31 µM
O=C(O)CCc1nc2sc3c(c2c(=O)[nH]1)CCC3	6.93 µM

same assay, conditions: read-out: pIC50 (converted)

Structure (SMILES)	IC50
O=C(O)[C@H]1C[C@@H]1c1nc2sc3c(c2c(=O)[nH]1)CCC3 (racemic)	2.4 µM

target: T1, Exoenzyme S; test: Inhibition of recombinant Pseudomonas aeruginosa PAK His6-tagged ExoS ADPRT domain expressed in Escherichia coli using human GST-fused vH-Ras as substrate measured over 30 mins in presence of 14.3.3beta and epsilonNAD+ by fluorescence assay; conditions: read-out: IC50
Outline: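 Recombinant ExoS ADPRT domain with 14-3-3 cofactor, Ras substrate and εNAD+. Read transfer of fluorescent εADP-ribose to Ras. Compounds tested at 8–10 concentrations in triplicate in three independent runs. IC50 by dose-response curve fitting.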

Structure (SMILES)	IC50
O=C(O)CCCc1nc2cccc(F)c2c(=O)[nH]1	25 µM
O=C(O)/C=C/c1nc2sc3c(c2c(=O)[nH]1)CCC3	70 µM
O=C(O)CCCc1nc2cc(F)c(F)cc2c(=O)[nH]1	15 µM
CS(=O)(=O)NC(=O)CCc1nc2sc3c(c2c(=O)[nH]1)CCCC3	100 µM
O=c1[nH]c(CCCO)nc2sc3c(c12)CCC3	52 µM
O=C(O)CCCCc1nc2sc3c(c2c(=O)[nH]1)CCC3	53 µM
O=C(O)[C@H]1C[C@H]1c1nc2sc3c(c2c(=O)[nH]1)CCC3 (racemic)	190 µM
Nc1nc(CCC(=O)O)nc2sc3c(c12)CCC3	> 200 µM
O=C(O)[C@H]1CCC[C@H]1c1nc2sc3c(c2c(=O)[nH]1)CCC3	65 µM
O=C(O)CCc1ncc(C2=CCCC2)c(=O)[nH]1	200 µM
O=C(O)[C@H](O)Cc1nc2sc3c(c2c(=O)[nH]1)CCC3	191 µM
O=C(O)COCc1nc2sc3c(c2c(=O)[nH]1)CCC3	72 µM
O=C(O)[C@H]1C[C@@H]1c1nc2sc3c(c2c(=O)[nH]1)CCC3 (racemic)	10 µM
O=C(O)CCCc1nc2ccccc2c(=O)[nH]1	25 to 30 µM
O=C(O)CCc1nc2scc(-c3ccccc3)c2c(=O)[nH]1	56 µM
O=C1NC(C2CC2C(=O)O)Nc2sc3c(c21)CCC3 (racemic)	138 µM

Structure (SMILES)	IC50
O=C(O)CCC(=O)Nc1sc2c(c1C(=O)O)CCCC2	> 200 µM
O=C(O)/C=C\c1nc2sc3c(c2c(=O)[nH]1)CCC3	15 µM
O=C(O)c1ccc(-c2nc3ccccc3c(=O)[nH]2)cc1	30 µM
O=C(O)CCc1nc2cc3c(cc2c(=O)[nH]1)CCC3	98 µM
O=C(O)c1ccccc1-c1nc2sc3c(c2c(=O)[nH]1)CCC3	97 µM
O=C(O)CCc1nc2sc3c(c2c(=O)[nH]1)CCCC3	55 µM
O=C(O)C1CC1c1nc2sc3c(c2c(=O)[nH]1)CCC3 (stereo in doubt; form 1)	6.9 µM
O=C(O)C1CC1c1nc2sc3c(c2c(=O)[nH]1)CCC3 (stereo in doubt; form 2)	39 µM
O=c1[nH]c([C@@H]2C[C@H]2c2nn[nH]n2)nc2sc3c(c12)CCC3 (relative stereo)	233 µM
O=C(O)[C@@H](O)Cc1nc2sc3c(c2c(=O)[nH]1)CCC3	55 µM
O=C(O)CCc1nc2ccc3c(c2c(=O)[nH]1)CCC3	54 µM
O=C(O)c1ccc(-c2nc3ccccc3c(=O)[nH]2)o1	32 µM
COC(=O)CCc1nc2sc3c(c2c(=O)[nH]1)CCC3	116 µM
O=C(O)CCc1nc2sc3c(c2c(=O)[nH]1)CCC3	19 to 20 µM
O=C(O)CCC(=O)Nc1sc2c(c1C(=O)O)CCOC2	> 200 µM

same assay, conditions: read-out: pIC50 (converted)

Structure (SMILES)	IC50
O=C(O)[C@H]1C[C@@H]1c1nc2sc3c(c2c(=O)[nH]1)CCC3 (racemic)	11.2 µM
O=C(O)CCc1nc2sc3c(c2c(=O)[nH]1)CCC3	27.5 µM

target: T2, Exoenzyme S (Pseudomonas aeruginosa) (UniProt Q93SQ1); test: Inhibition of recombinant Pseudomonas aeruginosa PAK His6-tagged ExoS ADPRT domain expressed in Escherichia coli at 100 uM using human GST-fused vH-Ras as substrate measured over 30 mins in presence of 14.3.3beta and epsilonNAD+ by fluorescence assay relative to control; conditions: not given
T2 sequence (whole entry): T1 sequence (Q93SQ1 whole entry)

Structure (SMILES)	inhibition
O=C(O)CCCc1nc2ccc3c(c2c(=O)[nH]1)CCCC3	30%
O=C(O)CCc1nc2sc3c(c2c(=O)[nH]1)CCCCC3	< 50%
O=C(O)CCc1nc2sc3c(c2c(=O)[nH]1)CCOC3	< 60%
O=C(O)CCCc1nc2ccc3c(c2c(=O)[nH]1)CCC3	60%
O=C(O)CCCc1nc2ccc([N+](=O)[O-])cc2c(=O)[nH]1	30%
COC(=O)CCc1nc(OC)c2c3c(sc2n1)CCC3	25%
COc1ccc2c(=O)[nH]c(CCCC(=O)O)nc2c1	20%
O=C(O)/C=C/c1nc2ccccc2c(=O)[nH]1	< 50%
O=C(O)CCCc1nc2cc3c(cc2c(=O)[nH]1)CCCC3	22%
O=C(O)CCc1nc2ccc3c(c2c(=O)[nH]1)CCCC3	45%
O=C(O)CCCCc1nc2ccccc2c(=O)[nH]1	69%
O=C(O)CCc1nc2cc3c(cc2c(=O)[nH]1)CCCC3	27%
O=C(O)c1ccccc1Cc1nc2sc3c(c2c(=O)[nH]1)CCC3	50%
COC(=O)CCc1nc(N)c2c3c(sc2n1)CCC3	12%
O=C(O)CCCc1nc2cc3c(cc2c(=O)[nH]1)CCC3	50%
